The values below come from ChEMBL document CHEMBL4004828, “Synthesis and biological evaluation of fluorinated N-benzoyl and N-phenylacetoyl derivatives of 3-(4-aminophenyl)-coumarin-7-O-sulfamate as steroid sulfatase inhibitors” (Eur J Med Chem, 2017).

Assay [1] deals with MDA-MB-231. The assay is described as follows: Cytotoxicity against human MDA-MB-231 cells assessed as growth inhibition after 120 hrs by MTT assay. Format: functional. Particulars: MDA-MB-231, 120 h. In a few lines: (§1)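 Cells grown in phenol red-free high-glucose DMEM with 10% FBS, penicillin (62.6 µg/mL) and streptomycin (40 µg/mL) at 37 °C, 10% CO2, screened for Mycoplasma. Exponentially growing cells exposed to test agents for 120 h; viability read by MTT assay; GI50 derived.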
A general note: Formazan colour is commonly taken as a measure of viable cells.

For assay [2], the system named is T47D. The assay is described as follows: Cytotoxicity against human T47D cells assessed as growth inhibition after 120 hrs by MTT assay. Format: functional. In a few lines: as §1
The target in assay [3] is T1, Steryl-sulfatase (Homo sapiens, UniProt P08842).
T1 sequence (P08842 whole entry): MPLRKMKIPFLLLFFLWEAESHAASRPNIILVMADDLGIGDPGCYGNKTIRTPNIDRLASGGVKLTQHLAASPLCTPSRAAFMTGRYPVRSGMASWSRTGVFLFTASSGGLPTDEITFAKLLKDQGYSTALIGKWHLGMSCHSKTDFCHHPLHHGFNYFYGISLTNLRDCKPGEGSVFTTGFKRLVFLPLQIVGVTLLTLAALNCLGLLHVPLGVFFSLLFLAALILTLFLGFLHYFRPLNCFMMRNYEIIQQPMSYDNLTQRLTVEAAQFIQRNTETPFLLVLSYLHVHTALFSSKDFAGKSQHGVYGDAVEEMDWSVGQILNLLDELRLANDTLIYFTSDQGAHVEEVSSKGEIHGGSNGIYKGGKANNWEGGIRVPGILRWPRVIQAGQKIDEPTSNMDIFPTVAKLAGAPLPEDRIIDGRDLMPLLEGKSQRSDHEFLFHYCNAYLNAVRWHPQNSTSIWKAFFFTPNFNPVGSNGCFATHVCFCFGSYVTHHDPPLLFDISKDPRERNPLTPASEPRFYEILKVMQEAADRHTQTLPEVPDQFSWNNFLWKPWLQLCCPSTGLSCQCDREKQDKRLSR
The assay is described as follows: Inhibition of human placenta steroid sulfatase using p-nitrophenyl sulfate as substrate after 15 mins. Put shortly: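 STS extracted from human placenta, purified to homogeneity by multi-step chromatography; 5 U enzyme in 20 mM Tris–HCl pH 7.4 with 3 mM p-nitrophenyl sulfate and inhibitor 0.01–100 µM, 37 °C for 15 min. Stopped with 1 M NaOH; released p-nitrophenol read at 405 nm. Triplicate measurements; IC50 calculated.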

Assay [4] deals with SK-BR-3. The assay is described as follows: Cytotoxicity against human SKBR3 cells assessed as growth inhibition after 120 hrs by MTT assay. Format: functional. Particulars: SK-BR-3, 120 h. In a few lines:
as §1

The subject of assay [5] is MCF7. The assay is described as follows: Cytotoxicity against human MCF7 cells assessed as growth inhibition after 120 hrs by MTT assay. The assay is classed as functional. The conditions noted are these: MCF7, 120 h. In a few lines: as §1

Broadly, the GI50 is the concentration at which growth is held to half of that of the control. As a reminder, the IC50 is the concentration needed to halve the response being measured.

A value given as a limit tells only on which side of the number the result lay.

Take `NS(=O)(=O)Oc1ccc2ccc(=O)oc2c1`: the concentration for 50% growth inhibition (GI50) in assay [1], in assay [2], in assay [4] and in assay [5] was above 100 µM in each case. Moreover, the IC50 in assay [3] is 1.38 µM.
`NS(=O)(=O)Oc1ccc2cc(-c3ccc([N+](=O)[O-])cc3)c(=O)oc2c1` had an IC50 in assay [3] of 0.29 µM.
In assay [3], `NS(=O)(=O)Oc1ccc2cc(-c3ccc(NC(=O)Cc4ccc(F)c(F)c4)cc3)c(=O)oc2c1` came in with an IC50 of 0.36 µM.
Regarding `NS(=O)(=O)Oc1ccc2cc(-c3cc(F)c(F)c(F)c3)c(=O)oc2c1`, the GI50 came to 56.3 µM in assay [1], 30.7 µM in assay [2], 61.3 µM in assay [4] and 32.6 µM in assay [5]. Further, the IC50 in assay [3] amounted to 0.29 µM.
`NS(=O)(=O)Oc1ccc2cc(-c3ccc(NC(=O)Cc4ccc(F)c(C(F)(F)F)c4)cc3)c(=O)oc2c1`: half-maximal inhibition in assay [3] (IC50) required 0.38 µM.
Same read-out and setting: under `NS(=O)(=O)Oc1ccc2cc(-c3ccc(NC(=O)Cc4c(F)c(F)c(F)c(F)c4F)cc3)c(=O)oc2c1` stands 0.34 µM; under `NS(=O)(=O)Oc1ccc2cc(-c3ccc(NC(=O)c4ccccc4)cc3)c(=O)oc2c1`, 0.49 µM; under `NS(=O)(=O)Oc1ccc2cc(-c3ccc(NC(=O)Cc4ccc(OC(F)(F)F)cc4)cc3)c(=O)oc2c1`, 0.44 µM.
As for `NS(=O)(=O)Oc1ccc2cc(-c3ccc(NC(=O)c4ccc(F)c(F)c4)cc3)c(=O)oc2c1`, the GI50 in assay [1], in assay [2], in assay [4] and in assay [5] was above 100 µM throughout. This molecule also registered an IC50 in assay [3] of 0.18 µM.
Take `NS(=O)(=O)Oc1ccc2cc(-c3ccc(F)c(F)c3)c(=O)oc2c1`: the GI50 in assay [1] is 61.5 µM; in assay [2], 43 µM; in assay [4], above 100 µM; in assay [5], 30 µM. Besides, in assay [3], the IC50 turned out to be 0.28 µM.
Turning to `NS(=O)(=O)Oc1ccc2cc(-c3ccc(NC(=O)Cc4ccccc4)cc3)c(=O)oc2c1`, the IC50 in assay [3] is 0.26 µM.
Regarding `NS(=O)(=O)Oc1ccc2cc(-c3ccc(NC(=O)c4ccc(F)cc4)cc3)c(=O)oc2c1`, the GI50 in assay [1], in assay [2], in assay [4] and in assay [5] was above 100 µM each time. In assay [3], this molecule showed an IC50 of 0.21 µM.
Regarding `NS(=O)(=O)Oc1ccc2cc(-c3ccc(NC(=O)Cc4cc(F)c(F)c(F)c4)cc3)c(=O)oc2c1`, the GI50 turned out to be 11.7 µM in assay [1], 13.7 µM in assay [2], 36.1 µM in assay [4] and 31.3 µM in assay [5]. In addition, the IC50 in assay [3] stood at 0.3 µM.
In assay [3], `NS(=O)(=O)Oc1ccc2cc(-c3ccc(NC(=O)c4c(F)c(F)c(F)c(F)c4F)cc3)c(=O)oc2c1` registered an IC50 of 0.23 µM.
On to `CC/C(=C(\c1ccccc1)c1ccc(OCCN(C)C)cc1)c1ccccc1` [TAMOXIFEN], for which the GI50 was 15.1 µM in assay [1], 10.6 µM in assay [2], 12.5 µM in assay [4] and 6.8 µM in assay [5].
